# Source: PubChem BioAssay AID463201 (Sanford-Burnham Center for Chemical Genomics, 2010)
# The source made the active and inactive calls.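 Rule for the calls: active = activation above 50% at 10 µM in both replicate datasets; inactive = the rest.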
# Target: Vasopressin V2 receptor (Homo sapiens) (UniProt P30518)
# Experiment: vasopressin V2 receptor agonist activity, SAR follow-up, selectivity assay for GPR35 antagonist project, imaging, beta-arrestin-GFP, U2OS, agonist mode (AID 463201)
# Conditions: U2OS V2R beta-arrestin-GFP translocation imaging, 40 min; at 10 µM; stronger effect = higher value
# Method in brief: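 Material: U2OS cells stably expressing human vasopressin receptor and beta-arrestin2-GFP / Medium: serum-free culture medium during compound exposure / Schedule: compound exposure 40 min at 37 °C, then fixation / Signal: imaging of arrestin-GFP aggregates in fixed cells / Control set: arginine vasopressin at 0.01 µIU/mL (low) and 10 mIU/mL (high)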
# Vasopressin V2 receptor (Homo sapiens), sequence (P30518 whole entry, looked up): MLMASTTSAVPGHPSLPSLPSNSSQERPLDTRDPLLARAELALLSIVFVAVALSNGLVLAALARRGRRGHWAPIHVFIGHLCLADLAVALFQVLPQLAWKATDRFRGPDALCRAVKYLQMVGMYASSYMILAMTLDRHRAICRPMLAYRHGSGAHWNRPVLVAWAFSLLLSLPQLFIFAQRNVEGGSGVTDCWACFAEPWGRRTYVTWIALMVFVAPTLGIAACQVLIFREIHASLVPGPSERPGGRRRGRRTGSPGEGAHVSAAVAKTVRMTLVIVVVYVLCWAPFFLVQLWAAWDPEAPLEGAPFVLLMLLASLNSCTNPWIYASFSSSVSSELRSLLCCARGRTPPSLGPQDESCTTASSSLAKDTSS
row,Structure (SMILES),activation
1,CCOC(=O)c1ccc(NC(=O)CCCN2C(=O)/C(=C/c3ccc(C)cc3)SC2=S)cc1,0.05% (inactive)
2,O=C(CCCN1C(=O)/C(=C\c2ccccc2)SC1=S)Nc1cccc(C(=O)O)c1,0.66% (inactive)
3,Clc1ccc(Cn2ncc3c(N4CCN(c5ccccc5)CC4)ncnc32)cc1,-0.08% (inactive)
4,CCc1ccc(/C=C2\SC(=S)N(CCCC(=O)Nc3ccc(C(=O)O)cc3)C2=O)cc1,-0.5% (inactive)
5,Cc1ccccc1N1CCN(c2ncnc3c2cnn3Cc2ccc(Cl)cc2)CC1,-0.16% (inactive)
6,O=C(CCCN1C(=O)/C(=C/c2ccccc2)SC1=S)Nc1ccc(C(=O)O)c(O)c1,1.45% (inactive)
7,CC(C)(C)c1ccc(OCCC(=O)NCCc2ccc(S(N)(=O)=O)cc2)cc1,-0.05% (inactive)
8,COc1cccc(/C=C2\SC(=S)N(CCCC(=O)Nc3ccc(C(=O)O)cc3)C2=O)c1,-0.18% (inactive)
9,O=C(Nc1ccc2nc(SCc3ccccc3)sc2c1)c1ccccc1C(=O)N1CCOCC1,-0.18% (inactive)
10,Cc1ccc(Cn2ncc3c(N4CCN(c5ccccc5C)CC4)ncnc32)cc1,-0.08% (inactive)
11,COc1ccc(/C=C2\SC(=S)N(CCCC(=O)Nc3cccc(C(=O)O)c3)C2=O)cc1OC,-0.11% (inactive)
12,CC(/C=C1\SC(=S)N(CCCC(=O)Nc2ccc(C(=O)O)c(O)c2)C1=O)=C\c1ccccc1,0.21% (inactive)
13,Cc1ccc(/C=C2\SC(=S)N(CCCC(=O)Nc3ccc(O)cc3)C2=O)cc1,-0.18% (inactive)
14,CC(/C=C1\SC(=S)N(CCCC(=O)Nc2ccc(C(=O)O)cc2)C1=O)=C\c1ccccc1,-0.11% (inactive)
15,CCOc1ccc(NC(=O)CSc2nc3ccsc3c(=O)n2Cc2ccc(C(=O)O)cc2)cc1,0.24% (inactive)
16,O=C(CCCN1C(=O)/C(=C/c2ccc3c(c2)OCO3)SC1=S)Nc1ccc(C(=O)O)c(O)c1,0.21% (inactive)
17,O=C(Nc1ccc2nc(SCc3ccc(Cl)cc3)sc2c1)c1ccccc1C(=O)N1CCOCC1,0.71% (inactive)
18,O=C(CCCN1C(=O)/C(=C/c2ccc3c(c2)OCO3)SC1=S)Nc1ccc(C(=O)O)cc1,-0.34% (inactive)

# Further lines, results first:
row,activation,Structure (SMILES)
1,-0.24% (inactive),COc1ccc(/C=C2\SC(=S)N(CCCC(=O)Nc3ccc(C(=O)O)c(O)c3)C2=O)cc1OC
2,-0.08% (inactive),Cc1ccc(/C=C2\SC(=S)N(CCCC(=O)Nc3cccc(C(=O)O)c3)C2=O)cc1
3,0.11% (inactive),O=C(CCCN1C(=O)S/C(=C\C=C\c2ccccc2)C1=O)Nc1ccc(C(=O)O)cc1
4,0.05% (inactive),CC(C)c1ccc(NC(=O)CSc2nc3ccsc3c(=O)n2Cc2ccc(C(=O)O)cc2)cc1
5,-0.29% (inactive),O=C(CCCN1C(=O)/C(=C/c2ccc3c(c2)OCO3)SC1=S)Nc1cccc(C(=O)O)c1
6,-0.21% (inactive),O=C(CCCN1C(=O)S/C(=C/c2ccccc2)C1=S)Nc1ccc(C(=O)O)cc1
7,-0.03% (inactive),Cc1c(C(=O)Nc2ccc3c(c2)OCCO3)sc2ncnc(N3CCC(C)CC3)c12
8,0.29% (inactive),O=C(CCCN1C(=O)/C(=C\c2ccccc2)SC1=S)Nc1ccc(C(=O)O)cc1
9,-0.32% (inactive),COc1ccc(/C=C2/SC(=S)N(CCCC(=O)Nc3ccc(O)cc3)C2=O)cc1
10,-0.03% (inactive),COc1ccc(/C=C2\SC(=S)N(CCCC(=O)Nc3ccc(O)cc3)C2=O)cc1
11,-0.13% (inactive),Cc1nc(N2CCC(C)CC2)c2c(C)c(C(=O)Nc3ccc4c(c3)OCCO4)sc2n1
12,-0.18% (inactive),O=C(CCCN1C(=O)S/C(=C/C=C/c2ccccc2)C1=O)Nc1ccc(C(=O)O)cc1
